# ERAP1 HTS inh: human ERAP1 aminopeptidase inhibitors, primary screen, biochemical, single point, plate reader; Endoplasmic reticulum aminopeptidase 1 (Homo sapiens), Q9NZ08; inhibition, % at 10.7 µM; 340,000 compounds, 0.15% hits; recombinant ERAP1, Leu-AMC fluorescence, 60 min;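 active means mean replicate inhibition of at least 30%, or all replicates individually reaching that 30% level; inactive means mean below 30% and not every replicate reaching it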;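 further: 0% = neutral control wells and 100% = L-leucinethiol positive control wells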
# HIV Env fusion: inhibitors of HIV-1 Env-driven cell-cell fusion, primary screen, HeLa-JRFL effector, CEM21 target cells, luciferase. inhibition, % at 12.3 µM. 360,000 compounds, 1.1% hits;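 active means mean replicate inhibition score of at least 50 and every replicate individually at or above 50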;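 further: 0% = plate neutral controls and 100% = maraviroc near 300 nM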
# MITF act: activators of MITF-driven TRPM1 promoter reporter, primary screen, cell-based, SK-MEL-5, luciferase, single point | AID 588334, 2011 | 300,000 compounds, 0.75% hits | activation, % at 12.5 µM | SK-MEL-5 TRPM1-promoter luciferase, 24 h; % of positive control, neutral wells = 0;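 active means mean activation of at least 80% with every replicate also reaching 80%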;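 further: 0% = neutral control wells and 100% = parthenolide positive control wells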
# Wnt bcat act: Wnt/beta-catenin pathway activators, primary screen, cell-based, plate reader, single point. Wnt/beta-catenin reporter cell assay, activator. activation, % at 9.35 µM. 300,000 compounds, 1.2% hits; in the data active means activation above about 30%, passing the limit was not always enough;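 further: 0% = neutral control wells and 100% = positive control wells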
# esBAF inh: Bmi1 luciferase reporter increase in mESCs, primary screen, esBAF inhibitor project, mouse ES cells, Bmi1 luciferase knock-in, single point. 24 h; 100% = twice the neutral-well signal. reporter increase, % at 12.5 µM. 350,000 compounds, 2% hits; in the data active means activation above about 40%;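 further: 0% = median of the plate's neutral control wells and 100% = double that signal; a rise in the Bmi1 reporter signal indicates esBAF inhibition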
# Cneo AK release: Cryptococcus neoformans cell lysis inducers, primary screen, AK release luminescence, single concentration; 360,000 compounds, 0.2% hits; lysis activity, % at 15 µM; C. neoformans lysis, adenylate kinase release luminescence, 4 h; normalised: neutral wells 0, clomiphene wells 100; AID 651654, 2012;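 active means mean lysis activity across replicates of at least 80%, whatever share of replicates individually reach that level; inactive means mean lysis activity below 80%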
#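 Signal: Adenylate kinase release luminescence | Assay system: Log-phase Cryptococcus neoformans yeast cells | Input: Cells at 5 × 10^6 per mL | Buffer or medium: Fresh YPD growth medium | Compound: Single dose | Schedule: Static 4 h at 37 °C with compound, 1 h detection | Controls: Clomiphene | Read-out: Luminescence rise reflecting yeast cell lysis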
# * hit, by the source's call; i = inactive; · = not tested or not shown; [ ] = another dose, or the depositor's remark. Shown are actives, neighbours in structure and some others; about 3.5% of the full set was active somewhere.
SMILES,ERAP1 HTS inh,HIV Env fusion,MITF act,Wnt bcat act,esBAF inh,Cneo AK release
CC(C)NC(=O)Nc1ccc2c(c1)CC(=O)N([C@@H](C)CO)C[C@@H](C)[C@H](CN(C)C(=O)Nc1ccc3c(c1)OCO3)O2,-3,-6[16.7 µM],·,·,-12,85*
Cc1noc(C)c1NC(=O)Nc1cccc2c1O[C@@H](CN(C)S(C)(=O)=O)[C@@H](C)CN([C@@H](C)CO)C2=O,-6,10[16.7 µM],·,·,·,·
COc1cc(/C=C/c2ccc3cccc(O)c3n2)c(Br)cc1O,-4,-15,-3,12,40*,-2
COc1ccc2oc(=N)c(C(=O)Nc3ccccc3Cl)cc2c1,-1,-65,·,25,56*,-1
COc1ccccc1C(=O)Nc1ccc2c(c1)C(=O)N(C)C[C@@H](OC)[C@H](C)CN(C)[C@H](C)CO2,5,-18[16.7 µM],·,·,4,-4
CN1C(=O)c2cc(NC(=O)C3CCCCC3)ccc2OC[C@H]2O[C@@H](CC(=O)NCCc3ccncc3)CC[C@@H]21,-2,-6[16.7 µM],·,·,-2,-4
COc1ccc(NC(=O)c2cc(F)c(F)cc2Cl)cc1Cl,1,-11,56,20,52*,3
CC(C)N1C(=O)C2(OCCCO2)c2cc(Br)ccc21,-3,4,·,0,-9,84*
COc1ccc(S(=O)(=O)N(C)C[C@@H]2OCCCC[C@H](C)Oc3ccc(NC(=O)NC(C)C)cc3C(=O)N([C@@H](C)CO)C[C@H]2C)cc1,-1,7[16.7 µM],·,·,1,1
O=C(O)/C=C\C(=O)Nc1ccccc1C#Cc1ccccc1,·,-38,25,·,56*,0
COc1ccc(NC(=O)Nc2ccc3c(c2)C(=O)N([C@@H](C)CO)C[C@@H](C)[C@H](CN(C)S(=O)(=O)c2cccs2)OCCCC[C@H](C)O3)cc1,0,20[16.7 µM],·,·,2,1
NC(=O)c1c(NC(=O)C2COc3ccccc3O2)sc2c1CCN(Cc1ccccc1)C2 (centres undefined),-2,-30,9,-1,9,-1
COC(=O)c1cc(-c2ccc(OC)cc2)on1,-2,-4,13,-3,-8,-2
CCOc1c2ccoc2nc2c(OC)c(OC)ccc12,·,·,·,0,21,-2
CCS(=O)(=O)N1CC2(CN(Cc3ccccc3F)[C@H](CO)c3c2c2ccc(OC)cc2n3C)C1,5,·,·,·,·,·
CC(=O)Nc1ccc2c(c1)C(=Nc1cccc(C)c1)c1ccccc1-2,0,-10,8,34*,18,·
COc1ccc(-c2cn[nH]c2N)cc1,·,·,9,2,-2,0
O=C(Nc1ccccc1Br)c1cc(=O)c2ccccc2o1,-1,-24,152*,0,49*,-2
CC(C)C#Cc1ccc2c(c1)O[C@H](CN(C)C(=O)c1ccncc1)[C@@H](C)CN([C@@H](C)CO)S2(=O)=O,-1,·,·,·,-6,-4
COc1ccc(C2N=C(c3ccccc3)NO2)cc1OC (centres undefined),-1,-64,68,1,52*,-2
O=C(COC(=O)C1CC1)Nc1ccc2c(c1)OCO2,0,-6,11,47*,·,·
O=C(Nc1ccc(Cl)cn1)c1ccc(COc2ccccc2Br)o1,-1,-38,52,1,88*,-1
CC(C)NC(=O)N(C)C[C@H]1Oc2ncc(C#CCc3ccccc3)cc2C(=O)N([C@H](C)CO)C[C@@H]1C,7,18[16.7 µM],·,·,-2,1
COc1ccccc1-c1cc(-c2ccccc2)nc(SCC(=O)O)c1C#N,42*,-12,-9,-1,-4,-5
COC(=O)c1ccc(-c2ccc([C@H]3[C@H]4C=CC[C@@H](C)[C@@H]4C(=O)N3Cc3ccccc3)c(F)c2)cc1,-5,-17,·,-12,59*,-2
COc1ccccc1NC(=O)COC(=O)c1c(C)nn(-c2ccccc2)c1C,-5,-30,100*,-2,59*,-4

# Screening data from PubChem.
